KDM4C inh: inhibitors of GASC-1 (KDM4C) histone demethylase, primary screen, biochemical, single concentration HTS; GST-KDM4C 2-372, H3K9me3 peptide, LANCE TR-FRET; inhibition, % at 12.5 µM; 96,000 tested, 0.15% active;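 active means mean replicate inhibition above about 25%, with at least 55% of replicates also reaching it, limit read from the data, passing the limit was not always enough; inconclusive means only one of those two conditions met; inactive means neither condition met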
Target sequence (Q9H3R0 2-372 limits assumed): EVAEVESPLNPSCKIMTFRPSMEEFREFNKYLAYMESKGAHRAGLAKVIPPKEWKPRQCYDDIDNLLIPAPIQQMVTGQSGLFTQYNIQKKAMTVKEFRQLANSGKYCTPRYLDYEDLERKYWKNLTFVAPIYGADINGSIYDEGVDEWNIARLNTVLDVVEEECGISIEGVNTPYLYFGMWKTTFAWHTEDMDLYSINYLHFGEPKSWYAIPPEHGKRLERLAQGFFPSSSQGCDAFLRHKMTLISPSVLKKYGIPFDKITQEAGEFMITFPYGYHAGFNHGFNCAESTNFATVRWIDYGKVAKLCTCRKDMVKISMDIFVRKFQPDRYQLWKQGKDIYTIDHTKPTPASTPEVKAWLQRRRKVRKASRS
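Material: N-terminal GST-fused human GASC-1 (KDM4C) fragment, residues 2-372. Input: 10 nM enzyme. Incubation: enzyme reaction 30 min, then detection 60 min, both room temperature. Doses: one test concentration per compound. Read-out basis: inhibition from TR-FRET ratio decrease. Detection: LANCE TR-FRET, excitation 340 nm, emissions 618 and 671 nm.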
T cruzi growth: T. cruzi intracellular proliferation inhibitors, primary screen, cell-based, beta-gal Tulahuen parasites, NIH3T3 host, luminescence. T. cruzi beta-gal in NIH3T3, GalScreen luminescence, 90 h. inhibition, % at 8.34 µM. 77,000 tested, 5.9% active;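 active means mean inhibition above about 93%, with at least 55% of replicates each passing it, limit read from the data, passing the limit was not always enough; inconclusive means only one of those two conditions holds; inactive means neither condition holds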
Pf Dd2 growth: P. falciparum Dd2 growth inhibitors, primary screen, SYBR Green fluorescence, single dose replicates; 72 h; stronger effect = lower value; activity change, % at 10 µM; 94,000 tested, 2.3% active; AID 1159554, 2015; in the data active means activity change below about -80%; inconclusive means no clear call, values can overlap the other calls
IDH1 R132H inh: inhibitors of IDH1 R132H reductase, primary screen, biochemical, plate reader, single point; 70,000 tested, 0.18% active; AID 624101, 2012; diaphorase/resazurin fluorescence, 60 min; inhibition, % at 10 µM; Isocitrate dehydrogenase [NADP] cytoplasmic (Homo sapiens), O75874; in the data active means inhibition above about 34%; inconclusive means no clear call, values can overlap the other calls; inactive means below about 11%;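 further: 0% = DMSO and 100% = no enzyme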
Active calls of the source: *; u = inconclusive; x = no result given. Only some compounds are listed: those with a hit (about 5.9% of all), similar ones and a draw of the others.

SMILES	KDM4C inh	T cruzi growth	Pf Dd2 growth	IDH1 R132H inh
COc1cccc(S(=O)(=O)N(C)C[C@@H]2OCc3ccccc3-c3c(n(C)c4ccccc34)C(=O)N([C@H](C)CO)C[C@@H]2C)c1	-4	74	-89*	x
CCC[C@H]1CC2=C(C[C@@H](CC)CC3=C1C(=O)OC3=O)C(=O)OC2=O	x	x	x	5
CCCNC(=O)N1CCC2(CC1)CN(Cc1cccc(F)c1)[C@H](CO)c1[nH]c3cc(OC)ccc3c12	0	x	-83*	x
C[C@@H]1CCCCO[C@H](CN(C)CC2CC2)[C@H](C)CN([C@H](C)CO)C(=O)c2cc(NC(=O)C3CCCCC3)ccc2O1	-1	89	-83*	x
C[C@H]1CN([C@@H](C)CO)C(=O)c2cccc(NC(=O)C3CC3)c2O[C@@H]1CN(C)Cc1ccc(C(=O)Nc2ccccc2N)cc1	1	91	-54	0
O=C(Nc1ccccc1F)N1CC(=O)N2[C@H](CO)[C@@H](c3ccc(-c4ccccc4)cc3)[C@H]2C1	-1	x	-84*	x
COc1ccc2c3c([nH]c2c1)[C@@H](CO)N(Cc1ccccc1F)CC31CCN(C(=O)C2CCC2)CC1	-1	x	-75	x
C[C@@H]1CCCCO[C@H](CN(C)Cc2ccc(C(=O)Nc3ccccc3N)cc2)[C@@H](C)CN([C@H](C)CO)C(=O)c2cc(NS(=O)(=O)c3ccc(Cl)cc3)ccc2O1	10	89	-82*	x
Cc1noc(C)c1S(=O)(=O)N(C)C[C@@H]1OCCCC[C@H](C)Oc2ccc(NC(=O)Nc3ccccc3)cc2C(=O)N([C@H](C)CO)C[C@H]1C	0	x	-83*	0
C[C@@H]1CN([C@@H](C)CO)C(=O)c2cc(NC(=O)c3ccncc3)ccc2O[C@@H](C)CCCCO[C@@H]1CN(C)C(=O)Nc1cccc2ccccc12	3	53	-84*	-1
COc1ccc2c3c([nH]c2c1)[C@@H](CO)N(Cc1ccccc1)CC31CN(C(=O)Cc2ccccc2)C1	x	x	-84*	x
C[C@@H]1CN([C@@H](C)CO)C(=O)c2cc(Br)cnc2O[C@@H]1CN(C)C(=O)C1CCOCC1	39*	-13	42	19
COCCNC(=O)C[C@H]1CC[C@@H]2[C@@H](COc3ccc(NC(C)=O)cc3C(=O)N2C)O1	0	69	-64	x
C[C@@H]1CN([C@@H](C)CO)C(=O)c2cccc(NC(=O)Nc3ccccc3)c2O[C@@H]1CN(C)C(=O)Nc1ccc(F)cc1	-1	45	-91*	2
C[C@@H]1CN([C@H](C)CO)C(=O)c2cc(NC(=O)C3CCCCC3)ccc2O[C@@H](C)CCCCO[C@@H]1CN(C)S(=O)(=O)c1ccccc1	0	59	-82*	x
O=C(Nc1ccccc1[N+](=O)[O-])c1cccc(S(=O)(=O)Nc2ccccc2)c1	x	x	x	-1
C[C@@H]1CN([C@@H](C)CO)C(=O)c2ccccc2-c2ccccc2CO[C@@H]1CN(C)Cc1cccc(C(F)(F)F)c1	0	x	-82*	x
COc1ccc2c3c([nH]c2c1)[C@H](CO)N(C(=O)Nc1ccc(F)cc1)CC31CCN(C(=O)Cc2ccncc2)CC1	-3	x	-84*	x
C[C@@H]1CCCCO[C@H](CN(C)C(=O)CCC(F)(F)F)[C@H](C)CN([C@@H](C)CO)C(=O)c2cc(NS(=O)(=O)c3ccccc3)ccc2O1	-2	47	-28	91*
Cc1ccc2oc(-c3ccc(NC(=O)Cn4c(=O)oc5ccccc54)cc3)nc2c1	x	x	x	1
C[C@@H]1CCCCO[C@H](CN(C)C(=O)Nc2ccccc2)[C@H](C)CN([C@@H](C)CO)C(=O)c2cc(NS(=O)(=O)c3ccccc3)ccc2O1	-1	x	-84*	x
Cc1ccc(OCC(=O)Nc2ccc(Cl)cc2C(=O)O)cc1C	x	x	x	-1
C[C@H]1CN([C@@H](C)CO)C(=O)Cc2cc(NC(=O)CCCCCC(=O)Nc3ccccc3N)ccc2O[C@H]1CN(C)Cc1ccc(Oc2ccccc2)cc1	-2	11	-85*	x
COC(=O)c1ccccc1NC(=O)Cn1nc([N+](=O)[O-])c(Br)c1C	x	x	x	0
COC(=O)c1cn(CC(=O)NCC2CCCO2)c2ccccc12 (stereo unspecified)	x	x	x	0
SMILES	KDM4C inh	T cruzi growth	Pf Dd2 growth	IDH1 R132H inh
N#C[C@H]1[C@H](c2ccc(C#Cc3ccc(F)cc3)cc2)[C@@H](CO)N1C(=O)C1CCC1	0	93	-62	x
COc1ccc(S(=O)(=O)N(C)C[C@H]2OCCCC[C@@H](C)Oc3ccc(NC(=O)Nc4ccc(C(F)(F)F)cc4)cc3C(=O)N([C@@H](C)CO)C[C@H]2C)cc1	1	89	-85*	x
C[C@@H]1CCCCO[C@@H](CN(C)CC2CCCCC2)[C@H](C)CN([C@H](C)CO)C(=O)c2cc(NC(=O)Nc3ccccc3)ccc2O1	-1	94	-84*	0
Cc1noc(C)c1S(=O)(=O)Nc1ccc2c(c1)C(=O)N([C@H](C)CO)C[C@@H](C)[C@@H](CN(C)Cc1ccc(C(F)(F)F)cc1)OCCCC[C@@H](C)O2	2	93	-27	x
COc1ccc(NC(=O)Nc2ccc3c(c2)C(=O)N([C@H](C)CO)C[C@H](C)[C@H](CN(C)S(=O)(=O)c2ccc(Cl)cc2)OCCCC[C@@H](C)O3)cc1	0	33	-82*	0
COC(=O)CNC(=O)c1cn(-c2ccccc2)nc1-c1cc2ccccc2oc1=O	x	x	x	0
COc1ccccc1NC(=O)N1CCCCN2[C@@H](CO)[C@@H](c3ccc(C#CC4CCCC4)cc3)[C@@H]2C1	-1	-3	-64	x
COc1ccc(C#Cc2ccc3c(c2)O[C@@H](CN(C)S(=O)(=O)c2ccccc2F)[C@H](C)CN([C@@H](C)CO)S3(=O)=O)cc1	-6	x	-82*	0
COc1c(Cl)cc(C(=O)Nc2sc3c(c2C(=O)NCc2cccnc2)CCCC3)cc1Cl	x	x	x	1
C[C@@H]1CN([C@@H](C)CO)S(=O)(=O)c2ccc(C#Cc3ccncc3)cc2O[C@H]1CN(C)S(=O)(=O)c1ccccc1	-7	82	-61	0

Screening data deposited in PubChem BioAssay by Broad Institute.
